From PubChem BioAssay AID504382 (The Scripps Research Institute Molecular Screening Center, 2011)
Screen size: about 2,500 compounds; about 460 (18%) were called active.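 How the source made its calls: active means mean activation above a cutoff of low control average plus 3 SD from the earlier screen (cut at about 12% in these data); inactive means the rest.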 The list is a sample of the results.

Experiment: IANBD-channel fluorescence artefacts in buffer – biochemical, artefact control for cardiac RTF calcium sensitizer project, confirmation (AID 504382)
Settings: IANBD fluorescence interference counterscreen, EC20 Ca2+, at 7.2 µM, hits give high values, scaled: EC20 calcium 0, EC100 calcium 100
Method in brief: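 Technique: fluorescence, 480/540 nm / Medium: MOPS-based buffer with KCl, MgCl2, EGTA, NTA, DTT, pH 7.2 / Probe or stimulus: calcium at EC20 level, 0.472 mM final / Repeats: triplicate wells per compound / Times: 15 min compound exposure at 25 °C / Measure: compound fluorescence interference relative to control well signal range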

Row | SMILES | fluorescence artifact activation
1 | COc1cc2c3nnc(-c4ccc(F)cc4)c-3cn(Cc3cccc(F)c3)c2cc1OC | 124% (active)
2 | O=C(CSCc1c(F)cccc1Cl)Nc1ccccc1C(=O)N1CCOCC1 | 2.06% (inactive)
3 | O=C1CCC(=O)N(O)CCCCCNC(=O)CCC(=O)N(O)CCCCNC(=O)CCC(=O)N(O)CCCCCN1 | -0.06% (inactive)
4 | CC(C)c1nnc(N2C(=O)C(O)=C(C(=O)c3cccs3)C2c2ccccc2)s1 (stereo not drawn) | 0.07% (inactive)
5 | Cc1ccc(N2CN(Cc3cccnc3)CNC2=S)cc1 | 0.4% (inactive)
6 | C=CCOc1ccn(C)c(=O)n1 | 2.39% (inactive)
7 | COC(=O)CCCNC(=O)CCc1nnc(-c2ccc(-c3ccccc3)cc2)o1 | -0.05% (inactive)
8 | Cc1ccnc(N/C=C(\C#N)c2nc(-c3cccc(Br)c3)cs2)c1 | 5.15% (inactive)
9 | COc1cc(/C=C(\C#N)c2nc3ccccc3s2)ccc1OCC(=O)Nc1ccccc1 | 36.6% (active)
10 | CCCC1OC23CCCCC2C(C#N)(C#N)C1(C#N)C(=N)O3 (stereo not drawn) | 36.8% (active)
11 | CCC(C(=O)O)N1C(=O)/C(=C/c2cccn2C)SC1=S (stereo not drawn) | 4.17% (inactive)
12 | COc1ccc(CN(Cc2cccn2C)S(=O)(=O)c2ccccc2)cc1 | 0.19% (inactive)
13 | Cc1ccc(Cl)c2c(N=Nc3ccccc3)c(O)[nH]c12 | 0.17% (inactive)
14 | Cc1ccc(C2NC(=O)c3c(sc4c3CCN(C)C4)N2)s1 (stereo not drawn) | 0% (inactive)
15 | COC(=O)c1cc2c(cc1NC(=O)CSCCc1ccccn1)OCO2 | 0.01% (inactive)
16 | Cc1ccc(C(=O)Nc2ccc3c(c2)ncn3C)cc1 | 2.41% (inactive)
17 | N#CC1=C(N)Oc2cc(O)c(Cl)cc2C1c1ccccc1F (stereo not drawn) | 54.3% (active)
18 | COc1ccc(/C=N/NC(=O)c2cccc([N+](=O)[O-])c2)cc1O | 0.08% (inactive)
19 | COc1ccc(NC(=O)C(c2ccc(C)cc2)N(C)C(=O)Cc2cccs2)cc1 (stereo not drawn) | 0.03% (inactive)
20 | O=S(=O)(/N=C(/Nc1nc2ccccc2s1)c1ccccc1)c1ccc(F)cc1 | 0.13% (inactive)
21 | CCOC(=O)c1c(C#N)c(SCC(=O)Nc2ccc(OC)cc2)nc2c1CN(CC)CC2 | 25.1% (active)
22 | COc1ccc(C2CC(c3ccncc3)=NN2c2ccc(S(N)(=O)=O)cc2)cc1 (stereo not drawn) | 1.86% (inactive)
23 | CC(=O)NN1C(=O)/C(=C\c2ccc(O)cc2)SC1=S | 0.69% (inactive)
24 | CC(O)c1cccc(N=Cc2ccc3ccccc3c2O)c1 (stereo not drawn) | 6.46% (inactive)
25 | CCOC(=O)c1sc(=NC(=O)c2cc(OC)c(OC)c(OC)c2)n(C)c1C | 80.1% (active)
26 | COC(=O)c1cc(NC(=O)c2ccccc2)c(=O)oc1C/C=N\OCc1ccc(Cl)cc1Cl | 0.01% (inactive)
27 | Cc1ccc2nc(/C(C#N)=C/c3ccc(-c4ccccc4C(=O)O)o3)[nH]c2c1 | 0.32% (inactive)
28 | O=C(N/N=C/c1ccccc1OC(=O)c1ccc2c(c1)OCO2)c1cccc(F)c1 | 17.8% (active)
